Experimental data from ChEMBL document CHEMBL1765044, “3-Hydroxypyrimidine-2,4-diones as an inhibitor scaffold of HIV integrase” (J Med Chem, 2011).

What was measured:
[1] = test system: Human immunodeficiency virus 1; assay: Fold resistance, ratio for Human immunodeficiency virus 1 NL4-3 reverse transcriptase K103N mutant to wild-type Human immunodeficiency virus 1 NL4-3 reverse transcriptase
How it was run: (§1)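 HIV-1 NL4-3 strains carrying the reverse transcriptase K103N or Y181C mutation were tested in MAGI R5 cells, with the NNRTI TNK-651 as control. Fold-resistance is the mutant/wild-type ratio.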

[2] = test system: Human immunodeficiency virus 1; assay: Fold resistance, ratio for Human immunodeficiency virus 1 NL4-3 reverse transcriptase Y181C mutant to wild-type Human immunodeficiency virus 1 NL4-3 reverse transcriptase; how it was run: as §1
[3] = Inhibition of Human immunodeficiency virus recombinant integrase 3'-processing activity expressed in Escherichia coli after 60 mins using [32P]-labeled oligonucleotide substrate by densitometric analysis
[4] = Inhibition of HIV recombinant integrase strand transfer activity expressed in Escherichia coli after 60 mins using [32P]-labeled oligonucleotide substrate by densitometric analysis; parameters: species or system Human immunodeficiency virus
[5] = test system: Human immunodeficiency virus 1; settings: NL4-3
[6] = test system: Human immunodeficiency virus 1; assay: Ratio of IC50 for Human immunodeficiency virus 1 NL4-3 integrase Y143R mutant to IC50 for wild-type Human immunodeficiency virus 1 NL4-3 integrase
How it was run: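 Recombinant HIV-1 integrase (wild type or mutant) was expressed in E. coli, with 10% glycerol in all buffers. Reactions were stopped with EDTA/formamide dye. IC50 came from a logistic nonlinear fit; the ratio is IC50 mutant/WT from two independent experiments.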

[7] = test system: Human immunodeficiency virus 1; settings: NL4-3; remark: listed apart in the source
[8] = test system: Human immunodeficiency virus 1; assay: Fold resistance, ratio of EC50 for raltegravir-resistant Human immunodeficiency virus 1 1556-1 expressing integrase Y143C mutant to EC50 for raltegravir-resistant Human immunodeficiency virus 1 1556-1 expressing wild-type integrase; assay type: functional
[9] = test system: Human immunodeficiency virus 1; assay: Antiviral activity against Human immunodeficiency virus 1 3B infected in CEM-SS cells assessed as reduction in virus-induced cytopathic effect at 10 uM after 6 days; assay type: functional; parameters: scale not given: the % may be the effect or the level left
How it was run: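 CEM-SS cells were mixed with pre-titered HIV-1 IIIB and the compound at a single 10 μM and incubated for 6 days. Virus dose was set to give 70–95% viability loss in virus-control wells. CPE reduction (cytoprotection) and cell viability were read by MTS. Plates included cell, virus, compound-toxicity and colorimetric control wells, with AZT as positive control.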

[10] = test system: Human immunodeficiency virus 1; assay: Antiviral activity against Human immunodeficiency virus 1 3B infected in human CEM-SS cells assessed as cytoprotection against virus-induced toxicity at 10 uM after 6 days by MTS assay; assay type: functional
How it was run: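 Single-concentration screen at 10 μM, run only on compounds with strand-transfer IC50 ≤10 μM. CPE reduction (%) and cell viability (%) assessed by MTS; AZT positive control.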

[11] = test system: Human immunodeficiency virus 1; assay: Antiviral activity against Human immunodeficiency virus 1 3B infected in CEM-SS cells assessed as inhibition of viral replication after 6 days; assay type: functional, organism-based; settings: 144 h
How it was run: (§2)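 CEM-SS cells mixed with pre-titered HIV-1 IIIB (titer chosen so virus-control wells lose 70–95% viability) plus compound in dose response, incubated 6 days. Viability read by MTS; controls are cells alone, cells+virus, cells+compound and compound alone. EC50 is the concentration protecting 50% against virus-induced loss; CC50 is the concentration killing 50% of cells; TI = CC50/EC50. AZT used as positive control.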

[12] = (§3) Cytotoxicity against human CEM-SS cells infected with Human immunodeficiency virus 1 3B after 6 days by MTS assay; assay type: cell-based; settings: CEM-SS cells infected with HIV-1 3B, read-out: TC50; how it was run: as §2
[13] = Therapeutic index, ratio of CC50 for human CEM-SS cells to EC50 for Human immunodeficiency virus 1 3B; assay type: cell-based; settings: read-out: TI
How it was run: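 CEM-SS cells mixed with HIV-1 IIIB and compound, incubated 6 days; virus pre-titered so control wells lose 70–95% viability. Cytoprotection (EC50) and cytotoxicity in uninfected compound-only wells (CC50) read by MTS from dose-response. TI calculated as CC50/EC50. Controls: cells only, virus only, and compound only (colorimetric). AZT served as positive control.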

[14] = Cytotoxicity against human MT4 cells infected with raltegravir-resistant Human immunodeficiency virus 1 8070-2; assay type: cell-based; settings: MT4 cells infected with raltegravir-resistant HIV-1 8070-2, read-out: TC50 (the source's name)
[15] = Cytotoxicity against human MT4 cells infected with raltegravir-resistant Human immunodeficiency virus 1 1556-1; assay type: cell-based; settings: MT4 cells infected with raltegravir-resistant HIV-1 1556-1, read-out: TC50 (the source's name)
[16] = Cytotoxicity against human MT4 cells infected with raltegravir-resistant Human immunodeficiency virus 1 4736-2; assay type: cell-based; settings: MT4 cells infected with raltegravir-resistant HIV-1 4736-2, read-out: TC50 (the source's name)
CEM-SS = assay: as §3; assay type: cell-based; settings: cem-ss, 144 h; how it was run: as §2

| SMILES | IC50 [3] | IC50 [4] | Activity [10] | also measured |
| --- | --- | --- | --- | --- |
| CC(C)c1c(Cc2ccccc2)n(COCc2ccc(F)cc2)c(=O)n(O)c1=O | – | – | – | Ratio [1]: 16; Ratio [2]: 48 |
| CC(C)c1c(Cc2ccc(F)cc2)n(Cc2ccc(F)cc2)c(=O)n(O)c1=O | > 111 µM | 73 µM | – | – |
| Cc1nnc(C(=O)NC(C)(C)c2nc(C(=O)NCc3ccc(F)cc3)c(O)c(=O)n2C)o1 [RALTEGRAVIR] | – | – | – | Ratio IC50 [5]: 139; Ratio IC50 [6]: 24; Ratio IC50 [7]: 8; Ratio EC50 [8]: >855 |
| CCc1c(Cc2ccccc2)n(Cc2ccccc2)c(=O)n(O)c1=O | > 111 µM | > 111 µM | – | – |
| CC(C)c1c(Cc2ccccc2)n(COCc2ccc(F)cc2)c(=O)[nH]c1=O | > 111 µM | > 111 µM | – | – |
| CC(C)c1c(Cc2ccccc2)n(COCCCc2ccc(F)cc2)c(=O)n(O)c1=O | > 111 µM | 3.2 µM | 92% | Activity [9]: 30% |
| CC(C)c1c(Cc2ccccc2)n(COCc2cccc(Cl)c2F)c(=O)n(O)c1=O | > 111 µM | 2.3 µM | 100% | EC50 [11]: 0.95 µM; CC50 at 144 h [12]: > 100 µM; selectivity ratio [13]: > 105; Ratio IC50 [5]: 14; Ratio IC50 [6]: 5; Ratio IC50 [7]: 5; Ratio EC50 [8]: >1.7; CC50 [14]: 2 µM; CC50 [15]: 2 µM; CC50 [16]: 2 µM |
| Cc1cn(Cc2ccc(F)cc2)c(=O)n(O)c1=O | > 111 µM | > 111 µM | – | – |
| CC(C)c1c(Cc2ccccc2)n(COCCCCc2ccc(F)cc2)c(=O)n(O)c1=O | > 111 µM | 4.5 µM | 88% | Activity [9]: 12% |
| CC(C)c1c(Cc2ccccc2)n(CCCCc2ccc(F)cc2)c(=O)n(O)c1=O | > 111 µM | 0.56 µM | 94% | Activity [9]: 6% |
| CC(C)c1c(Cc2ccc(F)cc2)n(COCc2ccccc2)c(=O)n(O)c1=O | > 111 µM | 7.3 µM | 100% | EC50 [11]: 1.1 µM; CC50 (CEM-SS): > 20 µM; selectivity ratio [13]: > 18 |
| CC(C)c1c(Cc2ccccc2)n(COCc2ccc(F)cc2)c(=O)n(C)c1=O | > 111 µM | > 111 µM | – | – |
| CCc1c(Cc2ccccc2)c(=O)[nH]c(=O)n1COCc1ccccc1 | – | – | 100% | Activity [9]: 48% |
| COn1c(=O)c(C(C)C)c(Cc2ccccc2)n(COCc2ccc(F)cc2)c1=O | > 111 µM | > 111 µM | – | – |
| CCc1c(Cc2ccccc2)n(COCc2ccccc2)c(=O)n(O)c1=O | > 111 µM | 8.2 µM | – | – |
| CC(C)c1c(Cc2ccccc2)n(COCCc2ccc(F)cc2)c(=O)n(O)c1=O | > 111 µM | 1.6 µM | 83% | Activity [9]: 27% |

| SMILES | IC50 [3] | IC50 [4] | Activity [10] | also measured |
| --- | --- | --- | --- | --- |
| Cc1cn(COCc2ccccc2)c(=O)n(O)c1=O | > 111 µM | 75 µM | – | – |
| O=c1c2ccccc2n(Cc2ccccc2)c(=O)n1O | > 111 µM | – | – | – |
| CC(C)c1c(Cc2ccc(F)cc2)n(COCc2ccc(F)cc2)c(=O)n(O)c1=O | > 111 µM | 5.5 µM | – | – |
| CC(C)c1c(Cc2ccccc2)n(CCCc2ccc(F)cc2)c(=O)n(O)c1=O | > 111 µM | 0.44 µM | 97% | Activity [9]: 12% |
| CC(C)c1c(Cc2ccccc2)n(Cc2ccc(F)cc2)c(=O)n(O)c1=O | > 111 µM | 22 µM | – | – |
| O=c1c2ccccc2n(Cc2ccc(F)cc2)c(=O)n1O | > 111 µM | – | – | – |
| CCc1c(Cc2ccccc2)c(=O)n(O)c(=O)n1COCc1ccccc1 | > 111 µM | 36 µM | – | – |
| CC(C)c1c(Cc2ccc(F)cc2)n(Cc2ccccc2)c(=O)n(O)c1=O | > 111 µM | 32 µM | – | – |
| CC(C)c1c(Cc2ccccc2)n(COCc2ccc(F)cc2F)c(=O)n(O)c1=O | > 111 µM | 4.8 µM | 100% | EC50 [11]: 2.1 µM; CC50 (CEM-SS): > 100 µM; selectivity ratio [13]: > 47 |
| CC(C)c1c(Cc2ccccc2)n(CCc2ccc(F)cc2)c(=O)n(O)c1=O | > 111 µM | 46 µM | – | – |
| CCc1c(Cc2ccccc2)c(=O)n(O)c(=O)n1COCc1ccc(F)cc1 | > 111 µM | 11 µM | – | – |
| CCc1c(Cc2ccccc2)c(=O)[nH]c(=O)n1COCc1ccc(F)cc1 | – | – | 92% | Activity [9]: 10% |
| CCc1c(Cc2ccccc2)n(Cc2ccc(F)cc2)c(=O)n(O)c1=O | > 111 µM | 24 µM | – | – |
| Cc1cn(Cc2ccccc2)c(=O)n(O)c1=O | > 111 µM | > 111 µM | – | – |
| CC(C)c1c(Cc2ccccc2)n(Cc2ccccc2)c(=O)n(O)c1=O | > 111 µM | 28 µM | – | – |
